Screening data: PubChem, Johns Hopkins Ion Channel Center
KCNK3 inh – human KCNK3 channel inhibition, primary screen; CHO-KCNK3 thallium flux, FluxOR fluorescence; stronger effect = lower value; B-score at 10 µM; actives 0.84% (n = 340,000); AID 602410;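 active means B-score under library mean minus 4 SD, starting fluorescence ratio at most library mean plus 5 SD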;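 further: more negative B-score means stronger inhibition of thallium flux through KCNK3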
hERG protect – shields human hERG channel from block by proarrhythmic agents | Q12809 | CHO-hERG, FluxOR thallium flux, dofetilide IC70 present | actives 0.51% (n = 310,000) | activation (rescue from dofetilide block), less the hit threshold, % at 10 µM | AID 1511;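 active means activation above the mean of controls blocked by dofetilide plus 5 SD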;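 further: thallium influx through hERG after potassium depolarization seen as dye fluorescence rise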
KCNQ1 inh – inhibitors of human KCNQ1 potassium channel; P51787; actives 1.3% (n = 310,000); B-score at 10 µM; CHO-K1 KCNQ1, FluxOR thallium flux fluorescence; stronger effect = higher value; AID 2642;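 active means compounds whose thallium flux B-score, printed positive for inhibition, exceeds three library SD while starting fluorescence stays within three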;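 further: channel opened by potassium depolarization with thallium stimulus after 20 min compound exposure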
Target sequence (P51787 whole entry, looked up): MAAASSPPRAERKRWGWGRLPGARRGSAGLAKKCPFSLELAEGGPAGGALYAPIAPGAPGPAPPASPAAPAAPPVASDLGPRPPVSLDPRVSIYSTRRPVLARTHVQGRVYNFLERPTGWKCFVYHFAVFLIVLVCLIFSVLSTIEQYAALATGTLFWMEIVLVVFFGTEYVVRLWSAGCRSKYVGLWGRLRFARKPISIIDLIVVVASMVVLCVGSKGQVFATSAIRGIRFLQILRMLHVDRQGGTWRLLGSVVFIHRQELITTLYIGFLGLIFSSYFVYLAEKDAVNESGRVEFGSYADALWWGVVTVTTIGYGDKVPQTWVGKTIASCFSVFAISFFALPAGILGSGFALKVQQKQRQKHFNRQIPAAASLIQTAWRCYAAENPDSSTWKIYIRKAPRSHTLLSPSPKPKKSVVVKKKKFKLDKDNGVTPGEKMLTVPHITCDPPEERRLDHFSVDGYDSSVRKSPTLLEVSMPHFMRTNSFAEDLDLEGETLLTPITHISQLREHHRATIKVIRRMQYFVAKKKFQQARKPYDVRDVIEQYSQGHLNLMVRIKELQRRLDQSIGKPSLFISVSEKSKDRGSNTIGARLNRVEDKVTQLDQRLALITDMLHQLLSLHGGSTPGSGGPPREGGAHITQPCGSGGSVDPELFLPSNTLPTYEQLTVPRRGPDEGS
KCNQ1 pot – human KCNQ1 channel potentiation or activation. CHO-K1 KCNQ1, thallium flux FluxOR fluorescence; stronger effect = higher value. B-score at 10 µM. actives 0.35% (n = 310,000). AID 2648;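 active means fluorescence ratio B-score, a plate-corrected score, at least three library SD, with initial intensity B-score within 5 SD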
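Test system: CHO-K1 cells stably expressing KCNQ1 / Medium: assay buffer / Also added: depolarizing K+/Tl+ stimulus, K2SO4 and Tl2SO4 each 12.5 mM in 5x stock / Incubation: 90 min dye loading and 20 min compound exposure, both at room temperature / Signal: thallium influx via FluxOR fluorescence, kinetic imaging / Evaluation: B score of baseline-normalized fluorescence ratio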
KCNK9 block – inhibitors of human KCNK9 two-pore domain potassium channel. Q9NPC2. HEK293 KCNK9, FluxOR thallium flux fluorescence; stronger effect = lower value. B-score at 10 µM. actives 1.2% (n = 310,000). AID 488922;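 active means ratio B-score over 3 SD below the library mean, with starting fluorescence within 5 SD of its mean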;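 further: negative B-score means less thallium flux so channel inhibition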
Kir21 block – inhibitors of mouse Kir2.1 inward-rectifier potassium channel; actives 0.85% (n = 310,000); AID 1672; B-score at 10 µM; HEK293-Kir2.1, FluxOR thallium flux fluorescence; stronger effect = lower value; P35561;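 active means fluorescence ratio B-score at or below minus 3 SD of library scores, with starting-brightness B-score within 2 SD, cut at about -4.2 in these data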;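 further: channel flux triggered by added potassium and thallium sulfate stimulus; B-score of peak minus minimum fluorescence over baseline after thallium stimulus; more negative B-score means stronger Kir2.1 block with less thallium influx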
KCNK9 block conf – human KCNK9 inhibitor confirmation. HEK293 KCNK9 cells, FluxOR thallium flux fluorescence. inhibition, % at 10 µM. actives 43% (n = 4,900). shares compounds with KCNK9 block;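 active means thallium signal inhibited by more than 5 SD of the compound-free buffer control wells, on both duplicate plates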;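 further: 0% = assay buffer control wells without compound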
Kir2-1 spec – tests whether KCNK9 modulators also affect mouse Kir2.1 | shares compounds with KCNK9 block | inhibition, % at 10 µM | actives 4% (n = 4,900) | Kir2.1 cells, FluxOR thallium flux fluorescence;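 active means thallium signal drop more than 5 SD beyond the mean of the no-compound control wells, seen in both duplicate plates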;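 further: signal is fluorescence rise after thallium addition divided by baseline fluorescence; plate controls were assay buffer only for no effect and full block by chlorpromazine control for full effect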
HEK293 Tl ctr – second counter-screen for KCNK9 modulators: effect in non-induced cells; shares compounds with KCNK9 block; non-induced KCNK9-HEK293, FluxOR thallium flux; inhibition, % at 10 µM; actives 40% (n = 4,900);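 active means thallium signal drop beyond 5 SD of the untreated control mean, on both duplicate plates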;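 further: plate controls were buffer only IC0 wells for no effect and SID17386958 at its maximal inhibitory level for full effect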
KCNK3 inh conf – human KCNK3 channel inhibition, confirmation assay; shares compounds with KCNK3 inh; CHO-KCNK3 thallium flux, FluxOR fluorescence; 0% buffer, 100% carvedilol maximal block; ratio percent of control, % at 10 µM; actives 99% (n = 2,400); AID 651638;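 active means ratio percent of control, averaged over triplicates, above buffer control mean plus 5 SD, cut at about 64% in these data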;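 further: ratio is the fluorescence rise from min to max over baseline after thallium stimulus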
KCNK3 noninduced – activity in cells without induced KCNK3 expression; thallium flux ratio (lower = more inhibition) at 10 µM; AID 651747; non-induced KCNK3 parental cells, FluxOR thallium flux; stronger effect = lower value; actives 40% (n = 2,400); shares compounds with KCNK3 inh;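 active means thallium flux ratio, averaged over three wells, more than 5 SD below the buffer control mean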;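 further: host cells are CHO cells without KCNK3 induction; ratio is peak minus trough fluorescence over baseline then normalized to buffer controls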
* hit, by the source's call; i = inactive; / = no result given. Only some compounds are listed: those with a hit (about 3.7% of all), similar ones and a draw of the others.

SMILES	KCNK3 inh	hERG protect	KCNQ1 inh	KCNQ1 pot	KCNK9 block	Kir21 block	KCNK9 block conf	Kir2-1 spec	HEK293 Tl ctr	KCNK3 inh conf	KCNK3 noninduced
CC(C)(C)c1ccc(Cn2cnc(-c3ccc([N+](=O)[O-])cc3)c2)cc1	i	-8.2	i	i	i	-0.81	i	i	i	/	/
Fc1ccc(-c2csc3ncnc(N4CCN(c5ccccc5)CC4)c23)cc1	-10.1*	-5.9	i	i	-13.3*	-0.8	i	i	29.5%*	117.0*	i
O=C(Nc1ccccc1Cl)N1CCCN(c2nc(-c3ccccc3)ns2)CC1	-12*	-11.1	i	i	-6.99*	-0.06	/	/	/	111.7*	i
CCOC(=O)c1ccccc1NC(=S)N1CC(C)CC(C)C1 (configuration not stated)	i	-7.2	i	i	i	-1.03	i	i	i	/	/
CC1CCN(C(=O)COC(=O)c2ccc(F)c(S(=O)(=O)N3CCOCC3)c2)CC1	i	-4.6	i	i	i	-0.59	i	i	i	/	/
CCCCNC(=O)c1c(CSc2ccccc2)noc1C(=O)NCc1ccccc1	i	-6.6	i	i	i	-0.03	i	i	i	/	/
CCN(CC)CCCNc1nc2cc(OC)c(OC)cc2c2nc(-c3ccccc3)nn12	i	-6.8	i	i	i	-0.85	/	/	/	/	/
COc1c(Cl)cc(Cl)cc1C(=O)n1nc(C)cc1C	i	-5.2	i	i	i	-2.1	i	i	i	/	/
Cc1ccc2nccc(C(=O)N3CCCC(Nc4ccc(C)c(C)c4)C3)c2c1 (configuration not stated)	i	-10.8	i	i	i	-1.53	/	/	/	/	/
Clc1nc(-c2ccccc2)cc(-c2ccc(Br)cc2)n1	-9.8*	-15.9	6*	i	-12.4*	-1.37	55.0%*	i	51.0%*	103.3*	i
CCOC(=O)c1ccccc1NC(=S)N1CCC(C)CC1	i	-5.8	i	i	i	-0.38	/	/	/	/	/
COC(=O)C1=C(C)N=C2SC(C#N)=C(N)N2C1c1ccc(OC)cc1 (configuration not stated)	-10.5*	-6.2	i	i	-8.89*	-0.15	50.5%*	i	i	111.7*	i
CCCCCOc1ccc(Br)cc1/C(C)=N/NC1=NCCN1	-11*	-22.3	i	i	-11*	-13.8*	41.0%*	65.5%*	i	105.0*	0.133*
Cc1cc(NC(=O)COc2coc(CN3CCN(c4ccc(F)cc4)CC3)cc2=O)no1	i	-11.3	i	i	i	-0.02	/	/	/	/	/
CN(C)S(=O)(=O)c1ccc(Cl)c(NC(=O)CSc2nnnn2-c2ccc(O)cc2)c1	-9.02*	-2.0	i	i	-12.5*	-0.09	50.5%*	i	27.5%*	95.7*	i
CCOC(=O)c1ccc(NC(=O)c2cccc3c2C(=O)N(CC2CCCO2)C3)cc1 (configuration not stated)	-9.33*	-19.9	i	i	-8.62*	-1.35	63.5%*	i	i	131.0*	0.133*
SC(COCc1ccccc1)CN1CCN(Cc2ccc3c(c2)OCO3)CC1 (configuration not stated)	i	-12.6	i	i	i	-0.49	i	i	i	/	/
CC(C)N(Cc1nc(-c2ccc(Cl)cc2)no1)C(=O)C(c1ccccc1)c1ccccc1	-9.92*	-11.6	i	i	-10.5*	0.01	55.0%*	i	40.0%*	129.3*	0.133*
COc1ccc(OCC(=O)N(Cc2ccc(C)o2)C2CCS(=O)(=O)C2)cc1 (configuration not stated)	i	-6.2	i	i	i	-0.66	/	/	/	/	/
COC(=O)CC1C(=O)NCCN1C(=O)CSc1nnnn1-c1ccc(OC)cc1 (configuration not stated)	i	-22.3	i	i	i	-1.11	/	/	/	/	/
Cc1onc(-c2c(Cl)cccc2Cl)c1C(N)=O	i	-1.7	i	i	i	1.83	/	/	/	/	/
COc1cccc(OC)c1OCCCOc1c(OC)cccc1OC	i	-1.8	i	i	i	-0.14	/	/	/	/	/
COc1ccccc1C(=O)COC(=O)/C(=C/c1ccccc1)NC(C)=O	i	-6.6	i	i	i	3.46	/	/	/	/	/
O=C(Oc1ccc2ccccc2c1Br)N1CCCCCC1	i	-13.2	i	i	-12.2*	-1.53	68.0%*	i	36.0%*	108.3*	i
Cc1ccccc1N1CCN(C2CCCN(C(=O)c3noc4c3CCCC4)C2)CC1 (configuration not stated)	i	-11.0	i	i	i	-1.47	i	i	i	/	/
SMILES	KCNK3 inh	hERG protect	KCNQ1 inh	KCNQ1 pot	KCNK9 block	Kir21 block	KCNK9 block conf	Kir2-1 spec	HEK293 Tl ctr	KCNK3 inh conf	KCNK3 noninduced
COc1cccc(-c2nn(-c3ccccc3)cc2C(=O)Nc2nccs2)c1	-10.5*	-10.6	6*	i	-15.2*	-0.7	35.0%*	i	i	99.7*	0.122*
CC(C)(C)c1cc(NC(=O)COC(=O)c2nccnc2N)n(-c2ccccc2)n1	-9.08*	-11.2	i	i	-8.62*	1.81	51.5%*	i	31.5%*	94.3*	i
Cc1cc(C)c2nc(C)cc(N/N=C/c3ccc(O)cc3)c2c1	-11.6*	-35.7	10*	i	-15.4*	-10.1*	71.5%*	35.5%*	i	134.7*	0.124*
O=C(O)c1ccc(N2N=C(c3ccccc3)CC2c2ccccc2)cc1 (configuration not stated)	i	-11.7	i	i	i	0.23	/	/	/	/	/
COc1ccccc1C1CCN(c2cc(O)ccc2[N+](=O)[O-])CC1	-10.4*	-12.7	11*	i	-10.9*	-0.04	55.0%*	i	44.5%*	110.7*	i
CCOC(=O)c1cc(-c2ccccc2)sc1NC(=O)CSc1nnnn1C	-10.6*	-6.7	i	i	-9.62*	-0.93	54.0%*	i	32.0%*	104.3*	i
COc1ccc(C(=O)C2CCCN(C(=O)c3cccc(N(C)C)c3)C2)cc1OC (configuration not stated)	i	-6.5	i	i	i	0.99	i	i	i	/	/
Cc1cc(Cl)ccc1OCC(=O)N(Cc1cccs1)C1CCS(=O)(=O)C1 (configuration not stated)	-9.91*	-10.0	i	i	i	-2.68	/	/	/	59.3*	0.157*
COc1ccc2c(COC(=O)c3cccc(S(=O)(=O)NCC(C)C)c3)cc(=O)oc2c1	-10.9*	-22.0	i	i	-9.27*	1.33	i	i	i	138.3*	0.137*
